Experimental data published in ChEMBL document CHEMBL4828738, “Design, synthesis and evaluation of novel 5-phenylthiophene derivatives as potent fungicidal of Candida albicans and antifungal reagents of fluconazole-resistant fungi” (Eur J Med Chem, 2021).
Values after ≈ are worked out from the molar mass of the structure shown.

Columns and labels:
[1] = test system: Candida albicans; test: Antifungal activity against Candida albicans CPCC400616 assessed as fungal growth inhibition by CLSI protocol based method; assay type: functional
[2] = test system: Candida tropicalis; test: Antifungal activity against Candida tropicalis CGMCC 2.3739 assessed as fungal growth inhibition by CLSI protocol based method; assay type: functional
[3] = test system: MCF7; test: Cytotoxicity against human MCF7 cells assessed as reduction in cell viability measured after 96 hrs by MTT assay; assay type: ADME, cell-based; settings: MCF7, 96 h
[4] = test system: A549; test: Cytotoxicity against human A549 cells assessed as reduction in cell viability measured after 96 hrs by MTT assay; assay type: ADME, cell-based; settings: A549, 96 h
[5] = test system: Nakaseomyces glabratus; test: Antifungal activity against Candida glabrata assessed as fungal growth inhibition by CLSI protocol based method; assay type: functional
[6] = test system: Candida albicans; test: Anti-biofilm activity in Candida albicans CPCC400616 assessed as inhibition of biofilm formation incubated for 24 hrs by XTT assay; assay type: functional
How it was run: (§1)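 C. albicans CPCC400616 suspension placed in wells at 37 °C. Non-adherent cells and medium were removed at 3, 6, 18 or 24 h and wells washed with PBS. Compounds were added at a range of concentrations in fresh RPMI 1640 and incubated a further 24 h at 37 °C. Biofilm metabolic activity was read by XTT reduction.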

[7] = test system: Cryptococcus neoformans; test: Antifungal activity against Cryptococcus neoformans CGMCC2.3161 assessed as fungal growth inhibition by CLSI protocol based method; assay type: functional
[8] = test system: Candida albicans; test: Anti-biofilm activity in Candida albicans CPCC400616 assessed as inhibition of biofilm formation incubated for 18 hrs by XTT assay; assay type: functional; how it was run: as §1
[9] = test system: Candida albicans; test: Anti-biofilm activity in Candida albicans CPCC400616 assessed as inhibition of biofilm formation incubated for 6 hrs by XTT assay; assay type: functional; how it was run: as §1
[10] = test system: Candida albicans; test: Antifungal activity against Candida albicans ATCC SC5314 assessed as fungal growth inhibition by CLSI protocol based method; assay type: functional
[11] = test system: Candida parapsilosis; test: Antifungal activity against Candida parapsilosis GIM2.190 assessed as fungal growth inhibition by CLSI protocol based method; assay type: functional; settings: Lodderomyces parapsilosis
[12] = test system: Candida albicans; test: Anti-biofilm activity in Candida albicans CPCC400616 assessed as inhibition of biofilm formation incubated for 3 hrs by XTT assay; assay type: functional; how it was run: as §1
[13] = test system: Pichia kudriavzevii; test: Antifungal activity against Candida krusei GIM2.1 assessed as fungal growth inhibition by CLSI protocol based method; assay type: functional
[14] = test system: THLE-2; test: Cytotoxicity against human THLE-2 cells assessed as reduction in cell viability measured after 96 hrs by MTT assay; assay type: ADME, cell-based; settings: THLE-2, 96 h
[15] = test system: Candida albicans; test: Fungicidal activity against Candida albicans ATCC SC5314 assessed as inhibition of visible fungal growth measured after 48 hrs; assay type: functional
[16] = target: T1, Lanosterol 14-alpha demethylase (Candida albicans (strain SC5314 / ATCC MYA-2876) (Yeast), UniProt P10613); test: Inhibition of CYP51 in Candida albicans assessed as lanosterol level at 0.25 ug/ml measured after 18 hrs by GC-MS analysis relative to control; set-up: scale not given: the % may be the effect or the level left; settings: at 0.25 µg/mL
[17] = target: T1, Lanosterol 14-alpha demethylase; test: Inhibition of CYP51 in Candida albicans assessed as ergosterol level at 0.25 ug/ml after 18 hrs by GC-MS analysis (reference value: 96.93 %); set-up: scale not given: the % may be the effect or the level left; settings: at 0.25 µg/mL
[18] = test system: Candida albicans; test: Antifungal activity against fluconazole-resistant Candida albicans 901 assessed as fungal growth inhibition by CLSI protocol based method
[19] = target: T1, Lanosterol 14-alpha demethylase; test: Inhibition of CYP51 in Candida albicans assessed as other sterols level at 0.25 ug/ml measured after 18 hrs by GC-MS analysis relative to control; set-up: scale not given: the % may be the effect or the level left; settings: at 0.25 µg/mL
[20] = target: T1, Lanosterol 14-alpha demethylase; test: Inhibition of CYP51 in Candida albicans assessed as 14alpha-methylfecosterol level at 0.25 ug/ml measured after 18 hrs by GC-MS analysis relative to control; set-up: scale not given: the % may be the effect or the level left; settings: at 0.25 µg/mL
[21] = test system: Candida albicans; test: Antifungal activity against fluconazole-resistant Candida albicans 904 assessed as fungal growth inhibition by CLSI protocol based method
[22] = test system: Candida albicans; test: Antifungal activity against fluconazole-resistant Candida albicans 103 assessed as fungal growth inhibition by CLSI protocol based method
[23] = target: T1, Lanosterol 14-alpha demethylase; test: Inhibition of CYP51 in Candida albicans assessed as Eburicol level at 0.25 ug/ml measured after 18 hrs by GC-MS analysis relative to control; set-up: scale not given: the % may be the effect or the level left; settings: at 0.25 µg/mL
[24] = test system: Candida albicans; test: Antifungal activity against fluconazole-resistant Candida albicans 632 assessed as fungal growth inhibition by CLSI protocol based method
[25] = test system: Candida albicans; test: Antifungal activity against fluconazole-resistant Candida albicans 311 assessed as fungal growth inhibition by CLSI protocol based method
[26] = test system: Candida albicans; test: Antifungal activity against fluconazole-resistant Candida albicans 100 assessed as fungal growth inhibition by CLSI protocol based method
[27] = target: CYP2C9 (Homo sapiens, UniProt P11712); test: Inhibition of CYP2C9 in human liver Microsome using diclofenac as substrate preincubated for 10 mins followed by NADPH addition and further incubated for 10 mins as substrate by LC-MS/MS analysis relative to control; settings: liver microsomes, probe diclofenac
Chain of CYP2C9 (P11712 whole entry): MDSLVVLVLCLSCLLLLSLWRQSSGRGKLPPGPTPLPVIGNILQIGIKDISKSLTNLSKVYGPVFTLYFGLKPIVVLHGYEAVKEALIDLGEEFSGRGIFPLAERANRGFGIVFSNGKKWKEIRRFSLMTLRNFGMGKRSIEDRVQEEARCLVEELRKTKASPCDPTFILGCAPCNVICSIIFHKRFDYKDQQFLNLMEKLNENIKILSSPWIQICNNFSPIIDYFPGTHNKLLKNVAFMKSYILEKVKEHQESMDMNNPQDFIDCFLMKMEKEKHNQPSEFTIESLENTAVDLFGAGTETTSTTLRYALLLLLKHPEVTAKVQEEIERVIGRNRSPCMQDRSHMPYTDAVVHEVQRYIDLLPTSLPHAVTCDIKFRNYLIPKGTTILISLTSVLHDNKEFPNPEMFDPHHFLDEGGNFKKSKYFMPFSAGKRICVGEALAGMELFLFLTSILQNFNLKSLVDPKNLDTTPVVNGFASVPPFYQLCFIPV

T1 sequence (P10613 whole entry): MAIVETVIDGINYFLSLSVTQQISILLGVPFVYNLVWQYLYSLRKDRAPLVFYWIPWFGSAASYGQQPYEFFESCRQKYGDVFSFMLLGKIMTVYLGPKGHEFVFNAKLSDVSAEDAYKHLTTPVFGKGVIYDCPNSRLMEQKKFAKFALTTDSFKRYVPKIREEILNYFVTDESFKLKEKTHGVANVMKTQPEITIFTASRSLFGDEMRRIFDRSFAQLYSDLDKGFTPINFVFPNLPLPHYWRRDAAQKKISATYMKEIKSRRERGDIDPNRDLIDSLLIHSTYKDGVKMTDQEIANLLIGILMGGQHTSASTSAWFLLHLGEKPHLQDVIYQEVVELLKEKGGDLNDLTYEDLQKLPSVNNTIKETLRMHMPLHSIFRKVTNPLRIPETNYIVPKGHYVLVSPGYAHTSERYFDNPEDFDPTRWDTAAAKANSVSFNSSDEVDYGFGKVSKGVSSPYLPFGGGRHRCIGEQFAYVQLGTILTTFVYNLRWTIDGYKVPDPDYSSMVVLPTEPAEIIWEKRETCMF

SMILES	MIC [1] [µg/mL]	MIC [2] [µg/mL]	IC50 [3] [µM]	IC50 [4] [µM]	MIC [5] [µg/mL]	MBIC50 [6] [µg/mL]	MIC [7] [µg/mL]	MBIC50 [8] [µg/mL]	MBIC50 [9] [µg/mL]	MIC [10] [µg/mL]	MIC [11] [µg/mL]	MBIC50 [12] [µg/mL]	MIC [13] [µg/mL]	IC50 [14] [µM]	MFC [15] [µg/mL]	further results
CCC(C)n1ncn(-c2ccc(N3CCN(c4ccc(OCC5COC(Cn6cncn6)(c6ccc(Cl)cc6Cl)O5)cc4)CC3)cc2)c1=O (configuration not stated) [ITRACONAZOLE]	0.03 (≈ 0.0425 µM)	0.03 (≈ 0.0425 µM)	> 30	> 30	0.125 (≈ 0.177 µM)	>64	0.125 (≈ 0.177 µM)	>64	32	0.03 (≈ 0.0425 µM)	0.125 (≈ 0.177 µM)	16	0.125 (≈ 0.177 µM)	> 30	16 (≈ 22.7 µM)	–
OC(Cn1cncn1)(Cn1cncn1)c1ccc(F)cc1F [FLUCONAZOLE]	1 (≈ 3.27 µM)	0.5 (≈ 1.63 µM)	> 30	> 30	4 (≈ 13.1 µM)	>64	4 (≈ 13.1 µM)	>64	>64	0.5 (≈ 1.63 µM)	2 (≈ 6.53 µM)	32	8 (≈ 26.1 µM)	> 30	> 64	Activity [16]: 34.42%; Activity [17]: 3.15%; MIC [18]: > 64 µg/mL; Activity [19]: 4.21%; Activity [20]: 22.35%; MIC [21]: > 64 µg/mL; MIC [22]: > 64 µg/mL; Activity [23]: 29.02%; MIC [24]: > 64 µg/mL; MIC [25]: > 64 µg/mL; MIC [26]: > 64 µg/mL
Nc1ccc(S(=O)(=O)Nc2ccnn2-c2ccccc2)cc1 [SULFAPHENAZOLE]	–	–	–	–	–	–	–	–	–	–	–	–	–	–	–	inhibition at 10 min [27]: 84.5%
